Assays:
HEK293 cells [1] = test: MTT; assay type: cell-based; settings: for IC50: read-out: IC50,dark, 4 h incubation in dark, dark 20 min, then 16 h dark
Method in brief: (§1)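 In an MTT assay, cells were incubated with test compound in the dark for 4 h. They were then kept dark or irradiated at 450 nm (10 mW cm−2) for 20 min, and held a further 16 h in the dark. IC50 values were obtained under dark and light conditions, and the phototoxicity index was taken as IC50,dark/IC50,light.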

Photophysical = assay type: physicochemical; settings: for λem: λex = 350 nm; for τo: λex = 375 nm
U87-MG cells [2] = test: MTT; assay type: cell-based, human; settings: for IC50: read-out: IC50,dark, 4 h incubation in dark, dark 20 min, then 16 h dark
Method in brief: as §1

MCF-7 cells [3] = test: MTT; assay type: cell-based; settings: for IC50: read-out: IC50,dark, 4 h incubation in dark, dark 20 min, then 16 h dark
Method in brief: as §1

[4] = Singlet oxygen quantum yield with 1,3-diphenylisobenzofuran as scavenger; assay type: physicochemical; settings: aerated CH3CN, 298 K, λex = 450 nm
[5] = Phosphorogenic response towards BCN-OH; assay type: physicochemical; settings: 10 μM, BCN-OH 500 μM, aerated PBS/DMSO (9:1), dark 16 h; for λem after incubation with BCN-OH: λex = 350 nm
Method in brief: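 Test compound (10 μM) was incubated with excess BCN-OH (500 μM) in aerated PBS/DMSO (9:1, v/v) at 298 K in the dark for 16 h. Emission was recorded with λex 350 nm, and I/Io was taken as intensity with versus without BCN-OH. Lifetimes were measured at emission maxima (λex 375 nm).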

[6] = Emission response upon photoirradiation at 450 nm; assay type: physicochemical; settings: for Emission lifetime τ after photoirradiation / λem after photoirradiation: 10 μM, aerated PBS/DMSO (9:1), 450 nm (10 mW cm−2) 20 min; for λem after photoirradiation: λex = 350 nm
Method in brief: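 Test compound (10 μM) in aerated PBS/DMSO (9:1, v/v) was irradiated at 450 nm (10 mW cm−2) for 20 min at 298 K. Photoproducts were followed by RP-HPLC and identified by ESI-MS. Emission was recorded before and after irradiation (λex 350 nm), and I/Io was taken as the ratio of these intensities. Lifetimes were measured at emission maxima (λex 375 nm).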

U87-MG cells [7] = test: Annexin V/propidium iodide flow cytometry; assay type: cell-based, human; settings: 1 μM, 4 h, photoirradiation at 450 nm (10 mW cm−2) 20 min
Method in brief: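 Cells were pretreated with test compound (1 μM, 4 h), then kept unirradiated or continuously irradiated at 450 nm (10 mW cm−2) for 20 min. They were stained for 15 min with Alexa Fluor 647–Annexin V (λex 638 nm) and propidium iodide (100 μg mL−1 stock; λex 561 nm). Analysis was by flow cytometry.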

HEK293 cells [8] = test: Cellular uptake by ICP-MS; assay type: cell-based; settings: 5 µM, 4 h, 37°C
MCF-7 cells [9] = test: Cellular uptake by ICP-MS; assay type: cell-based; settings: 5 µM, 4 h, 37°C
U87-MG cells [10] = test: Cell death mechanism studies by LSCM; assay type: cell-based, human; settings: 5 μM, 4 h
Method in brief: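 For mitochondrial membrane potential, live cells were pretreated with test compound (5 μM, 4 h), then left unirradiated or irradiated at 450 nm (10 mW cm−2) for 20 min. They were stained with rhodamine 123 (5 μM, 15 min) and imaged by confocal microscopy (λex 488 nm, λem 500–550 nm).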

U87-MG cells [11] = test: Cellular uptake by ICP-MS; assay type: cell-based, human; settings: 5 µM, 4 h, 37°C
U87-MG cells [12] = test: Cellular uptake mechanism studies; assay type: cell-based, human; settings: 20 µM, 1 h
[13] = potassium phosphate buffer (50 mM, pH 7.4)/CH3CN (1:1), 298 K
[14] = + RGD peptide pretreatment (50 µM, 30 min)

λem (Photophysical; CH3CN, 298 K) [nm]	τo (Photophysical; CH3CN, 298 K) [μs]	τo (Photophysical; EtOH/MeOH (4:1) glass, 77 K) [μs]	Φem (Photophysical; [13])	λem (Photophysical; [13]) [nm]	τo (Photophysical; [13]) [μs]	PI (IC50,dark/IC50,light) (U87-MG cells [2])	IC50 (U87-MG cells [2]) [µM]	PI (IC50,dark/IC50,light) (MCF-7 cells [3])	IC50 (MCF-7 cells [3]) [µM]	1O2 quantum yield (ΦΔ) [4]	Substance	PI (IC50,dark/IC50,light) (HEK293 cells [1])	IC50 (HEK293 cells [1]) [µM]	Emission lifetime τ after incubation with BCN-OH [5] [μs]	λem after incubation with BCN-OH [5] [nm]	Emission lifetime τ after photoirradiation [6] [μs]	λem after photoirradiation [6] [nm]	also measured
631	0.67	4.23	0.02	648	0.34	103	4.1 ± 0.2	105	4.2 ± 0.1		[Ir(pqe)2(bpy-CONH2)](PF6) [complex 4]	100	5 ± 0.1					
632	0.68	4.25	0.002	650	0.23					0.55	[Ir(pqe)2(bpy-CONH-S-Tz-Cl)](PF6) [complex 1]							
631	0.60	4.38	0.002	650	0.18	138	11 ± 1	150	15 ± 1	0.60	[Ir(pqe)2(bpy-CONH-S-Tz-S-Et)](PF6) [complex 2]	133	12 ± 1	0.37	631	0.29	648	
634	0.69	4.79	0.02	648	0.35	135	2.7 ± 0.1	125	2.5 ± 0.1	0.81	[Ir(pqe)2(bpy-CONH-SCN)](PF6) [complex 3]	88	3.5 ± 0.2					

Substance	λem (Photophysical; CH3CN, 298 K) [nm]	τo (Photophysical; CH3CN, 298 K) [μs]	τo (Photophysical; EtOH/MeOH (4:1) glass, 77 K) [μs]	Φem (Photophysical; [13])	λem (Photophysical; [13]) [nm]	τo (Photophysical; [13]) [μs]	PI (IC50,dark/IC50,light) (U87-MG cells [2])	IC50 (U87-MG cells [2]) [µM]	PI (IC50,dark/IC50,light) (MCF-7 cells [3])	IC50 (MCF-7 cells [3]) [µM]	1O2 quantum yield (ΦΔ) [4]	PI (IC50,dark/IC50,light) (HEK293 cells [1])	IC50 (HEK293 cells [1]) [µM]	Emission lifetime τ after incubation with BCN-OH [5] [μs]	λem after incubation with BCN-OH [5] [nm]	Emission lifetime τ after photoirradiation [6] [μs]	λem after photoirradiation [6] [nm]	also measured
[Ir(pqe)2(bpy-CONH-S-Tz-S-RGD)](CF3COO) [conjugate 1-RGD]	631	0.58	4.14	0.001	648	0.19	325	26 ± 1	236			>38	> 50	0.33	632	0.26	648	Population of apoptotic cells (U87-MG cells [7]): 98.28%; Amount of iridium per average cell (HEK293 cells [8]; [14]): 0.030 fmol; Amount of iridium per average cell (HEK293 cells [8]; − RGD): 0.032 fmol; Time to complete photodissociation of S,S-tetrazine moiety ([6]; steady-state irradiation at 450 nm, 298 K): 20 min; Amount of iridium per average cell (MCF-7 cells [9]; [14]): 0.25 fmol; Amount of iridium per average cell (MCF-7 cells [9]; − RGD): 0.32 fmol; Φem (Photophysical; CH3CN, 298 K): 0.003; Intracellular ROS (CM-H2DCFDA emission) (U87-MG cells [10]; 450 nm 20 min vs dark): effective intracellular ROS generation; Mitochondrial membrane potential (rhodamine 123 emission) (U87-MG cells [10]; after 450 nm 20 min vs dark): significantly diminished in intensity; Amount of iridium per average cell (U87-MG cells [11]; [14]): 0.34 fmol; Amount of iridium per average cell (U87-MG cells [11]; − RGD): 0.70 fmol; Cellular uptake efficiency after metabolic or endocytosis inhibitors (U87-MG cells [12]; 2-deoxy-D-glucose and oligomycin, or NH4Cl or chloroquine): substantially reduced; Amount of intracellular iridium at low temperature vs 37 °C (U87-MG cells [12]; 4 °C): significantly decreased; Internalisation after cation transporter inhibitor (U87-MG cells [12]; tetraethylammonium chloride (1 mM) pretreatment): remained unaffected

— paper PMC12123436 (RSC Chemical Biology, 2025)
